Consider 70 molecules from ChEMBL document CHEMBL4513216, “Probing the Open Global Health Chemical Diversity Library for Multistage-Active Starting Points for Next-Generation Antimalarials” (ACS Infect Dis, 2020).

The series can be described thus: Toxicity liver stage against HepG2, at 10uM. It counts as cell-based. Details: test concentration 10 uM, cell line HepG2-A16-CD81EGFP. Conditions: human, HepG2-A16-CD81EGFP cells; read-out: INHIBITION
The procedure, abridged: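 Uninfected HepG2-A16-CD81EGFP cells, 3 × 10^3 per well, 1536-well, plated on prespotted compound at 10 μM final, parasite-free screening media added to match infected plates; puromycin 10 μM positive, DMSO 0.5% negative; run in parallel with 48 h PbLuc assay at 37 °C, 5% CO2; viability by CellTiter-Glo luminescence, normalized to controls.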

Molecules are shown by their SMILES.

Consider `CO[C@@H]1CC[C@H]2[C@H]1OCCN2C(=O)C1CCOCC1`, for which the cytotoxicity at 10 µM came to 3.33%. As for `COc1c(C2CCCN2c2ncnc3c2cnn3C)c(C)nn1C` (stereo not given), the figure is 1.95%. With `c1cnc(N2CCOC3(CCN(CC4CCOC4)CC3)C2)nc1` (stereo not given), the cytotoxicity at 10 µM is -0.777%. Next, `CC(C)(C(N)=O)N1CCN(C(=O)c2ccn(-c3cccc(Cl)c3)n2)CC1`: -13.3%; `Cc1cc(NC(=O)N2CCCC2C(=O)NC2CC2)c2ncccc2c1` (stereo not given): -2.43%; `CCOc1ccc(NC(=O)Cn2cc(I)cn2)cc1`: 9.84%. As for `Cc1cccc(N2CCC(N3CCCC4(CN(C)C(=O)O4)C3)CC2)c1C` (stereo not given), the figure is -12.8%; as for `CS(=O)(=O)N1CCN(C(=O)c2cc(-c3ccc(Br)s3)n[nH]2)CC1`, -7.62%; as for `CN(Cc1ccccc1-n1cccn1)c1nc(N)nc2c1CCNCC2`, -12.2%. As for `CN(C(=O)c1cc(F)ccc1F)[C@@H]1CC[C@@H](O)[C@@H]1O`, the figure is -0.822%; as for `O=C(c1ccc(S(=O)(=O)NCC(F)F)cc1)N1C[C@H]2CNC[C@H]2C1`, -13%; as for `CCCS(=O)(=O)N1CCC2(CC(C(=O)NCc3cccnc3)=NO2)C1` (stereo not given), -4.51%. On to `Cc1cnn(CCNCC(=O)NCCOc2ccc(F)cc2)c1`, for which the cytotoxicity at 10 µM was -4.45%. As for `N#Cc1ccc(OCCCN2CCOC(Cn3cncn3)C2)cc1` (stereo not given), the figure is -0.0581%; as for `COc1cc(Cl)c(NCc2c(C)noc2C)cc1OC`, 8.77%; as for `CN1CCN(Cc2nc3c(s2)CCCC3)[C@H]2CS(=O)(=O)C[C@H]21`, 2.81%.

For `CCOC(=O)[C@]12CCCN(Cc3nccs3)C[C@H]1CN(CC(C)C)C2`, the cytotoxicity at 10 µM was -2.85%. As for `CC(C)c1cc(NC(=O)CN2CCc3cncnc3C2)on1`, the figure is -8.83%; as for `N#Cc1cccc(C(=O)N2CCc3ncc(Cn4cccn4)n3CC2)c1`, 5.84%. As for `O=C(NC1CC1)c1ccn(COc2c(Cl)cccc2Cl)n1`, the figure is 7.36%; as for `COc1ccc2nnc(CCCC(=O)NCCc3ccccn3)n2n1`, -9.49%. Next, `COC1CCN(C(=O)CCc2c(C)nc3ccnn3c2C)CC1`: -5.72%; `O=C(c1ccsc1)N1C[C@H](N2CCOCC2)[C@@H]2OCCC[C@@H]21`: 8.28%; `Cc1cc(CNC(=O)CCc2c(C)nc3cc(O)nn3c2C)no1`: -3.27%. Consider `CSCCC(=O)N1CCN(CC(O)C(C)(C)C)CC1` (stereo not given), for which the cytotoxicity at 10 µM was -2.06%. As for `Cc1ccc(N2CCCC(NCc3cccc4c3OCO4)C2)nn1` (stereo not given), the figure is -16.4%. As to `Cc1cc(C(=O)N(C)C)c2c(Br)cccc2n1`, the cytotoxicity at 10 µM is -6.4%. Next, `CC(C)c1cc(C(=O)N2CCN(CC3CC3)[C@@H]3CS(=O)(=O)C[C@@H]32)on1`: 3.05%; `O=C(CCc1cn[nH]c1)N1C[C@@H](CN2CCCCCC2)[C@@H](CO)C1`: 2.62%; `c1cnc(N2CCO[C@H]3[C@H](OCC4CC4)CC[C@@H]32)nc1`: 5.88%. As for `O=C(Cc1cccnc1)N1CCC2(CC1)CCN(C1CCOC1)C2` (stereo not given), the figure is -2.52%; as for `CCOCCNC(=O)Nc1ccc(OCc2noc(C3CC3)n2)cc1`, 6.48%. Next, `CC(C(=O)N1CCc2sccc2C1)N1CCC(N2CCCC2)CC1` (stereo not given): 10.9%.

Turning to `Cc1ccc(C(=O)N2CCc3ncnc(C)c3CC2)cc1F`, the cytotoxicity at 10 µM was 11.5%.

Consider `CSc1ccc(-c2nc(CN3CCC(NC(C)=O)CC3)c(C)o2)cc1`, for which the cytotoxicity at 10 µM is -2.76%. As for `Cc1nc(CC2CCN(C(=O)C(c3ccccc3C)N(C)C)CC2)no1` (stereo not given), the cytotoxicity at 10 µM turned out to be 4.66%. As for `COCC(=O)N1CCc2ncc(Cn3cncn3)n2CC1`, the figure is -81%; as for `O=C(Cn1cnc2cc3c(cc21)OCCCO3)NC1CCCCC1`, 5.68%. For `O=C(CNC(=O)c1c[nH]c2ccccc12)NCCCn1ccnc1`, the cytotoxicity at 10 µM is -11.1%.

Take `Cc1cccc(CN2C[C@@H]3COC[C@]3(CNC(=O)c3ccno3)C2)n1`: the cytotoxicity at 10 µM was determined as 3.84%. Next, `c1cnn(CC2CCCCN2Cc2noc(C3CC3)n2)c1` (stereo not given): -3.48%; `COc1c(C)cnc(CN2CCC(N(C)S(C)(=O)=O)CC2)c1C`: 0.141%; `c1cc(CN2CCC(c3ccncc3)CC2)cc(Cn2cccn2)c1`: -10.1%. Next, `Cc1cc(C(=O)NCCC2CCN(C)CC2)ccc1N(C)S(C)(=O)=O`: 5.82%; `CN1C(=O)CC(C(=O)O)C12CCN(Cc1ccc(F)c(Cl)c1)CC2` (stereo not given): 0.998%. Next, `Cn1ccnc1C1CCN(CCN2CCOCC2)CC1`: 4.69%. As to `CN(C)C(=O)CN1C[C@H]2CC[C@@H](C1)N(C(=O)CCn1cncn1)C2`, the cytotoxicity at 10 µM is -9.96%. As for `c1cncc(CNCc2cccs2)c1`, the cytotoxicity at 10 µM was 10.1%. As for `Cc1ccc(C(CNC(=O)c2cc(=O)c3ccccc3[nH]2)N(C)C)cc1` (stereo not given), the figure is -14.6%; as for `Cc1ccc(-c2cc(C(=O)N3CCCC3c3cccnc3)[nH]n2)o1` (stereo not given), -1.41%. Next, `COc1ccc(C2=Nn3c(CN)nnc3-c3ccccc3C2)cc1`: 8.55%; `CCn1cc(CNC(=O)C2CCCC2)cn1`: 9.18%; `COc1ccc(C(=O)NCCC(N)=O)c(I)c1`: 9.34%.

`Fc1cnc(N2CCCC3(CCN(c4ncccn4)C3)C2)nc1` (stereo not given): the cytotoxicity at 10 µM was -113%. Next, `COc1cccc(CCC2CCCCN2)c1` (stereo not given): -1.73%; `C[C@@H]1CN(C2CCOCC2)C[C@]12CCN(c1cccnc1)C2=O`: 5.95%. As for `O=S1(=O)NCC2(CCNCC2)COc2ccccc21`, the figure is -2.75%. Next, `Cn1c(-c2ccccc2Cl)nc2cc(C(=O)NC(CO)CO)cnc21`: -10.8%; `Cc1cc(C)n(-c2cncc(NCCNC(=O)C3CCCC3)n2)n1`: 3.51%; `c1ccc(-c2nc(CN3CCn4c(nnc4C4CC4)C3)cs2)cc1`: -3.92%. In the case of `CCc1oc2ccc(NS(=O)(=O)CC)cc2c1C(=O)OC`, the cytotoxicity at 10 µM came out at 5.05%. Next, `Cc1ccoc1C(=O)N1CCCc2c(c(=O)n(C)n2C)C1`: 11.7%; `O=C(CCO)N1C[C@@H]2CC[C@H]1CN(C1Cc3ccccc3C1)C2`: -0.608%. Next, `Cc1nc2c(N(C)Cc3ccnn3C)nc(N)nc2n1C`: -7.42%; `CC(C)(C)C(=O)NCC(=O)NCCc1nc(C(F)(F)F)cs1`: 6.16%; `Cc1nc(CNC(=O)NC2CCCN(c3ncccn3)C2)cs1` (stereo not given): -140%. As for `Cc1cc(C)c(CNC(=O)N2CCOC(c3ccccc3)C2)c(=O)[nH]1` (stereo not given), the figure is 0.0687%; as for `CCCn1cnnc1CNC(=O)CC1C(=O)NCCN1C(C)C` (stereo not given), 0.445%.

Take `CN(C)C(=O)Cc1ccccc1NCc1nc(Cc2ccccc2)no1`: the cytotoxicity at 10 µM is 1.9%. Next, `CC(C)CC(CO)NC(=O)NCc1csc(N(C)C)n1` (stereo not given): 6.07%.
